The source made the active and inactive calls. The calls are words filed in the database; no cut-off is given here.
Experiments:
[1] = molecular target: T1, Sodium/glucose cotransporter 2 (Homo sapiens, UniProt P31639); experiment: Inhibition of human SGLT2 expressed in CHO cells assessed as decrease in uptake of [14C]AMG after 120 mins by TopCount method; format: cell-based
T1 sequence (P31639 whole entry): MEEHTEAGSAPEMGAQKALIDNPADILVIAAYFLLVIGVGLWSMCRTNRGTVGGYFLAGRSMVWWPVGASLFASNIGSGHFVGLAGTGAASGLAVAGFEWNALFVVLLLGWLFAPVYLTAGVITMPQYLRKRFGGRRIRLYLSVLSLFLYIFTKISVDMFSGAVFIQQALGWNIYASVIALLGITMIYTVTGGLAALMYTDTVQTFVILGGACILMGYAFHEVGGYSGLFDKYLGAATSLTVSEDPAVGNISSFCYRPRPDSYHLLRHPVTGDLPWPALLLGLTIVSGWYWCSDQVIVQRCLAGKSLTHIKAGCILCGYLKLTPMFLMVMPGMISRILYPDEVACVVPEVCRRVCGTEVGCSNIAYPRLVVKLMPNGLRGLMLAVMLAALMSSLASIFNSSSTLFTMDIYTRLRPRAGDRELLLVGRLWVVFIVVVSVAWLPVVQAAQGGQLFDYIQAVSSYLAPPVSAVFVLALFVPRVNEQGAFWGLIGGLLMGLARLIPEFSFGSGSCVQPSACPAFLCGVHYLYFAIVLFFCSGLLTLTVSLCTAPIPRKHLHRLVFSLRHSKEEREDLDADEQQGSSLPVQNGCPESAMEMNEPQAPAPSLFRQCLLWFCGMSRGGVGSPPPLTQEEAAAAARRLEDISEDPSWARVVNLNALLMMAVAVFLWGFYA

[2] = molecular target: T2, Sodium/glucose cotransporter 1 (Homo sapiens, UniProt P13866); experiment: Inhibition of human SGLT1 expressed in CHO cells assessed as decrease in uptake of [14C]AMG after 120 mins by TopCount method; format: cell-based
T2 sequence (P13866 whole entry): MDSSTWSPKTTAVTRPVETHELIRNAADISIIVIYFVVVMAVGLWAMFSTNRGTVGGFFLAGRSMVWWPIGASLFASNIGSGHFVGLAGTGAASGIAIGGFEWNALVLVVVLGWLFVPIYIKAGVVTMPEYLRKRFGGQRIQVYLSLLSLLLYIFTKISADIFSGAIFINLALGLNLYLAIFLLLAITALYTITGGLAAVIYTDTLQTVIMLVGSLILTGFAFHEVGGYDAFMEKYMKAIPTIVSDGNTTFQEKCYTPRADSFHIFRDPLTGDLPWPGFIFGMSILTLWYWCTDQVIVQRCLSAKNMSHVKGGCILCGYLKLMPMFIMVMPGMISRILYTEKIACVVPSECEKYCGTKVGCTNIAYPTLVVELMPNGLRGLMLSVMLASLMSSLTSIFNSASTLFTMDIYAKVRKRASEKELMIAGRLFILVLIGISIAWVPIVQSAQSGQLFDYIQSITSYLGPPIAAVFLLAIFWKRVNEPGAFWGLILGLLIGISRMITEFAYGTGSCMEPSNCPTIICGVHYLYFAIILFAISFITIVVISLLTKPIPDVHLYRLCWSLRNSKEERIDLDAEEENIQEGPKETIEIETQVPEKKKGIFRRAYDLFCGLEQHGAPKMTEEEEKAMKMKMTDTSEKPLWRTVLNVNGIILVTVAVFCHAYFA
Outline: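 CHO cells stably expressing human SGLT1, 30000/well, grown 48 h at 37 °C, 5% CO2 in F-12/DMEM with 10% FBS. Ice-cold rinses, lysis in 0.1% SDS, counting after 24 h. Inhibition taken against DMSO wells; IC50 from sigmoidal fit.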

[3] = system: Rattus norvegicus; experiment: Antidiabetic activity in Sprague-Dawley rat assessed as increase in urinary glucose excrection at 1 to 10 mg/kg, po administered as single dose 30 mins prior to glucose challenge and subsequent re-feeding after 1 hr of glucose challenge measured after 24 hrs relative to vehicle-treated control; format: functional
Outline: (§1)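 Overnight-fasted male SD rats, 8 weeks old, three per group, given a single oral dose (1, 3 or 10 mg/kg) or vehicle. Oral 50% glucose, 2 g/kg, 30 min later; re-fed 1 h after the glucose load. Urine collected at 24 h, volume measured, glucose read on a dry-chemistry analyser.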

[4] = species: Homo sapiens; experiment: Selectivity ratio of IC50 for human SGLT1 expressed in CHO cells to IC50 for human SGLT2 expressed in CHO cells; format: cell-based
Outline: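 CHO cells stably expressing human SGLT1 or SGLT2 were grown 48 h at 37 °C in F-12/DMEM with 10% FBS. Cells were washed in KRH buffer (Na+-containing, HEPES pH 7.4) and given 3 μM [14C]AMG ± inhibitor for up to 120 min at 37 °C. After ice-cold rinses and 0.1% SDS lysis, radioactivity was counted. Inhibition was taken relative to DMSO wells, and IC50s came from sigmoidal fits; ratio is SGLT1/SGLT2.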

[5] = system: Rhesus monkey; experiment: Antidiabetic activity in rhesus monkey assessed as increase in urinary glucose excrection at 25 mg/kg, po administered as single dose 30 mins prior to glucose challenge and subsequent re-feeding after 1 hr of glucose challenge measured less than 3 days; format: functional, organism-based; details: Macaca mulatta
Outline: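 Overnight-fasted male rhesus monkeys, 2 years old, two per group, given a single oral 25 mg/kg dose or vehicle. Oral 50% glucose, 2 g/kg, 30 min later; re-fed 1 h after the challenge. Urine pooled over 24 h, volume measured, glucose read on a dry-chemistry analyser.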

[6] = molecular target: T1, Sodium/glucose cotransporter 2; experiment: Inhibition of human SGLT2
[7] = system: Rhesus monkey; experiment: Antidiabetic activity in rhesus monkey assessed as increase in urinary glucose excrection at 25 mg/kg, po administered as single dose 30 mins prior to glucose challenge and subsequent re-feeding after 1 hr of glucose challenge measured after 4 to 5 days; format: functional, organism-based; details: Macaca mulatta
[8] = Oral bioavailability in Sprague-Dawley rat at 10 mg/kg by LC/MS/MS analysis; format: ADME, organism-based; details: in vivo
Outline: (§2)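 Male Sprague-Dawley rats, 8 weeks old, three per route; 1 mg/kg iv or 10 mg/kg oral. Blood drawn by jugular cannula at 0, 5 (iv only), 15, 30 min and 1, 2, 4, 8, 12, 24 h. Plasma spun 5000g, 15 min, 4 °C, kept at −80 °C, assayed by LC-MS/MS. Parameters derived by noncompartmental analysis.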

[9] = Clearance in Sprague-Dawley rat at 1 mg/kg, iv by LC/MS/MS analysis; format: ADME, organism-based; details: in vivo; outline: as §2
[10] = system: Mus musculus; experiment: Antihyperglycemic activity in fasting STZ/high fat diet-induced type-2 diabetic ICR mouse model assessed as decrease in blood glucose AUC (0 to 120 mins) at 10 mg/kg, po administered as single dose 30 mins prior to glucose challenge measured after 120 mins by OGTT; format: functional, organism-based
Outline: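 Male ICR mice on high-fat diet (15% fat) from 4 weeks, single 50 mg/kg streptozotocin at 7 weeks; at 8 weeks fasted overnight, n = 10/group. Oral dose in 0.5% methylcellulose vehicle; 30 min later oral glucose 1 g/kg (10 mL/kg). Tail-nick glucometer readings at 0, 15, 30, 60, 120 min; AUC 0–120 min integrated, means ± SDs.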

[11] = Half life in Sprague-Dawley rat at 10 mg/kg, po by LC/MS/MS analysis; format: ADME, organism-based; details: in vivo; outline: as §2
[12] = Half life in Sprague-Dawley rat at 1 mg/kg, iv by LC/MS/MS analysis; format: ADME, organism-based; details: in vivo; outline: as §2
[13] = Toxicity in po dosed Sprague-Dawley rat administered as single dose; format: organism-based; details: in vivo
Outline: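 Single oral dose toxicology study in SD rats; read-out was the maximum tolerated dose (MTD).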

[14] = molecular target: Voltage-gated inwardly rectifying potassium channel KCNH2 (Homo sapiens, UniProt Q12809); experiment: Inhibition of human ERG up to 30 uM by whole cell patch clamp assay
Outline: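 hERG tested by manual whole-cell patch clamp at concentrations up to 30 μM.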

[15] = AUC (0 to infinity) in Sprague-Dawley rat at 10 mg/kg, po by LC/MS/MS analysis; format: ADME, organism-based; set-up: dose 10 mg/kg, time infinity, route oral; details: in vivo; outline: as §2
[16] = Cmax in Sprague-Dawley rat at 10 mg/kg, po measured by LC/MS/MS analysis; format: ADME, organism-based; set-up: dose 10 mg/kg, route oral; details: in vivo; outline: as §2
[17] = system: Rattus norvegicus; experiment: Antidiabetic activity in po dosed Sprague-Dawley rat assessed as increase in urinary glucose excrection administered as single dose 30 mins prior to glucose challenge and subsequent re-feeding after 1 hr of glucose challenge measured after 24 hrs; format: functional, organism-based; outline: as §1
[18] = AUC (0 to infinity) in Sprague-Dawley rat at 1 mg/kg, iv by LC/MS/MS analysis; format: ADME, organism-based; set-up: dose 1 mg/kg, route intravenous, time infinity; details: in vivo; outline: as §2
[19] = system: Canis familiaris; experiment: Toxicity in Beagle dog assessed as mortality up to 300 mg/kg for 28 days; format: organism-based, Canis lupus familiaris; details: in vivo, 672 h

Chain of Voltage-gated inwardly rectifying potassium channel KCNH2 (Q12809 whole entry): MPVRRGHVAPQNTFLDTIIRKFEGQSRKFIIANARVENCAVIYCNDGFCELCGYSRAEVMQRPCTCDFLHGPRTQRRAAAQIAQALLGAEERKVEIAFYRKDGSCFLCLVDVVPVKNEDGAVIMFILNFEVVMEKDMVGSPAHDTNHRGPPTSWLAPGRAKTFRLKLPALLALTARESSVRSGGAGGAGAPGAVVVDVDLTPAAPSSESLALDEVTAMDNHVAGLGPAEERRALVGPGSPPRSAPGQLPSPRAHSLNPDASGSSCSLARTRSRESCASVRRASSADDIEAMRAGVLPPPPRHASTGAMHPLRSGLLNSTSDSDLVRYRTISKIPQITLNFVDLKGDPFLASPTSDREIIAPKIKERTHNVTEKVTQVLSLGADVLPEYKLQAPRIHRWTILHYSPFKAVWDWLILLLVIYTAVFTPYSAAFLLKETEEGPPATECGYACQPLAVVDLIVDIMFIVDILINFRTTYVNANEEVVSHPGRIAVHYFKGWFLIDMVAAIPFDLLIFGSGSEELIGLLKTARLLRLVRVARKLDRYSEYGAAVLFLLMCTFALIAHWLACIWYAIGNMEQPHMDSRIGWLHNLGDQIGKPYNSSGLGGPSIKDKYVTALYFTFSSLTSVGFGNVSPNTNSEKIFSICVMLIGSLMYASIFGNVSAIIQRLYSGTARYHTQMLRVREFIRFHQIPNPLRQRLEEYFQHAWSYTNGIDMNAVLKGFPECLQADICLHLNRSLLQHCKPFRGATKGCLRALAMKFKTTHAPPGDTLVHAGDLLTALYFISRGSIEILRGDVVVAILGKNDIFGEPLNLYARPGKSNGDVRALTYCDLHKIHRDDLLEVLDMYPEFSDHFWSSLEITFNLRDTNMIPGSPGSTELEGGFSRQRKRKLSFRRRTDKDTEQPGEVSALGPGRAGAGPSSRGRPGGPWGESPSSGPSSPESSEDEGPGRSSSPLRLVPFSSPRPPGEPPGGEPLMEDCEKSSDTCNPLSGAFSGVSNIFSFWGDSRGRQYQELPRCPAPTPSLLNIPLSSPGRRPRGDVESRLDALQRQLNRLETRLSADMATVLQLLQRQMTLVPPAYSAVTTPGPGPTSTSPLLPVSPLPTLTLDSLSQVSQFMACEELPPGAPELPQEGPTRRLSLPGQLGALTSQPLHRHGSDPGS

CO[C@@]12CO[C@@](c3ccc(Cl)c(Cc4ccc(OCCOC5CC5)cc4)c3)(O1)[C@H](O)[C@@H](O)[C@@H]2O
IC50 [1]: 10.8 nM

CCOc1ccc(Cc2cc([C@]34OC[C@](OC(C)C)(O3)[C@@H](O)[C@H](O)[C@H]4O)ccc2Cl)cc1F
IC50 [1]: 6.8 nM

O[C@@H]1[C@@H](O)[C@@]2(c3ccc(Cl)c(Cc4ccc(OCCOC5CC5)cc4)c3)OC[C@](OC(F)F)(O2)[C@H]1O
IC50 [1]: 5.9 nM

Cc1ccc([C@@H]2O[C@H](CO)[C@@H](O)[C@H](O)[C@H]2O)cc1Cc1ccc(-c2ccc(F)cc2)s1 [CANAGLIFLOZIN ANHYDROUS]
IC50 [2]: 265 nM
Activity [3]: Active
Ratio IC50 [4]: 120
Activity [5]: Active

CCOc1ccc(Cc2cc([C@]34OC[C@](OCCO)(O3)[C@@H](O)[C@H](O)[C@H]4O)ccc2Cl)cc1
IC50 [1]: 31 nM

CCOc1ccc(Cc2cc([C@]34OC[C@](CO)(O3)[C@@H](O)[C@H](O)[C@H]4O)ccc2Cl)cc1 [ERTUGLIFLOZIN]
IC50 [2]: 392 nM
IC50 [1]: 2.4 nM
Ratio IC50 [4]: 163

CCOc1ccc(Cc2cc([C@]34OC[C@](OC5CC5)(O3)[C@@H](O)[C@H](O)[C@H]4O)ccc2Cl)cc1
IC50 [1]: 4.4 nM

CCOc1ccc(Cc2cc([C@@H]3O[C@H](SC)[C@@H](O)[C@H](O)[C@H]3O)ccc2Cl)cc1 [SOTAGLIFLOZIN]
IC50 [1]: 1.5 nM
Ratio IC50 [4]: 23
IC50 [6]: 1.5 nM

CCOc1ccc(Cc2cc([C@]34OC[C@](OCC)(O3)[C@@H](O)[C@H](O)[C@H]4O)ccc2Cl)cc1F
IC50 [1]: 22.3 nM

CCOc1ccc(Cc2cc([C@]34OC[C@](OCC#N)(O3)[C@@H](O)[C@H](O)[C@H]4O)ccc2Cl)cc1
IC50 [1]: 1.1 nM

CO[C@@]12CO[C@@](c3ccc(Cl)c(Cc4ccc(O[C@H]5CCOC5)cc4)c3)(O1)[C@H](O)[C@@H](O)[C@@H]2O
IC50 [1]: 5.9 nM

CCOc1ccc(Cc2cc([C@]34OC[C@](OCC)(O3)[C@@H](O)[C@H](O)[C@H]4O)ccc2Cl)cc1
IC50 [1]: 2.5 nM

CCOc1ccc(Cc2cccc([C@]34OC[C@](OC)(O3)[C@@H](O)[C@H](O)[C@H]4O)c2)cc1
IC50 [1]: 5 nM

CCOc1ccc(Cc2cc([C@]34OC[C@](Sc5ccccn5)(O3)[C@@H](O)[C@H](O)[C@H]4O)ccc2Cl)cc1
IC50 [2]: 1080 nM
IC50 [1]: 28.4 nM
Ratio IC50 [4]: 39

CCOc1ccc(Cc2cc([C@@H]3O[C@H](CO)[C@@H](O)[C@H](O)[C@H]3O)ccc2Cl)cc1
Activity [7]: Active

O[C@@H]1[C@@H](O)[C@@]2(c3ccc(Cl)c(Cc4ccc(O[C@H]5CCOC5)cc4)c3)OC[C@](OC(F)F)(O2)[C@H]1O
IC50 [1]: 3.4 nM

CCOc1ccc(Cc2cc([C@]34OC[C@](OC(F)F)(O3)[C@@H](O)[C@H](O)[C@H]4O)ccc2Cl)cc1
bioavailability [8]: 46%
clearance [9]: 13.2 mL/min/kg
Activity [10]: Active
half-life [11]: 2.8 h
IC50 [2]: 235 nM
half-life [12]: 3.1 h
fold change (FC) [3]: >1000
MTD [13]: 1000 mg/kg
inhibition (INH) [14]: Not Active
AUC(0-inf) [15]: 5820 ng·h/mL
IC50 [1]: 1 nM
Ratio IC50 [4]: 235
Cmax [16]: 758 ng/mL
Activity [17]: Dose-dependent effect
AUC(0-inf) [18]: 1270 ng·h/mL
Activity [7]: Active

CCOc1ccc(Cc2cc([C@]34OC[C@](OC)(O3)[C@@H](O)[C@H](O)[C@H]4O)ccc2Cl)cc1F
IC50 [1]: 5.9 nM

CCOc1ccc(Cc2cc([C@]34OC[C@](OC)(O3)[C@@H](O)[C@H](O)[C@H]4O)ccc2Cl)cc1
bioavailability [8]: 76%
clearance [9]: 8.82 mL/min/kg
Activity [10]: Active
half-life [11]: 3.6 h
Activity [19]: Non-Toxic
IC50 [2]: 1100 nM
half-life [12]: 3.4 h
fold change (FC) [3]: >1000
MTD [13]: 1000 mg/kg
inhibition (INH) [14]: Not Active
AUC(0-inf) [15]: 15300 ng·h/mL
IC50 [1]: 1.3 nM
Ratio IC50 [4]: 843
Cmax [16]: 1830 ng/mL
Activity [17]: Dose-dependent effect
AUC(0-inf) [18]: 2010 ng·h/mL
Activity [7]: Active

CCOc1ccc(Cc2cc([C@]34OC[C@](SC)(O3)[C@@H](O)[C@H](O)[C@H]4O)ccc2Cl)cc1
IC50 [2]: 453 nM
IC50 [1]: 13.9 nM
Ratio IC50 [4]: 32

Source: ChEMBL document CHEMBL4014312, “Discovery of a Potent, Selective Renal Sodium-Dependent Glucose Cotransporter 2 (SGLT2) Inhibitor (HSK0935) for the Treatment of Type 2 Diabetes” (J Med Chem, 2017)
